Experimental data as given in ChEMBL document CHEMBL1155882, “Selective nucleoside triphosphate diphosphohydrolase-2 (NTPDase2) inhibitors: nucleotide mimetics derived from uridine-5'-carboxamide” (J Med Chem, 2008).

What was measured:
[1] = target: T1, Ectonucleoside triphosphate diphosphohydrolase 3 (Homo sapiens) (UniProt O75355); experiment: Inhibition of human NTPDase 3 expressed in COS7 cells at 1mM; assay type: cell-based; conditions: COS-7
T1 sequence (whole entry): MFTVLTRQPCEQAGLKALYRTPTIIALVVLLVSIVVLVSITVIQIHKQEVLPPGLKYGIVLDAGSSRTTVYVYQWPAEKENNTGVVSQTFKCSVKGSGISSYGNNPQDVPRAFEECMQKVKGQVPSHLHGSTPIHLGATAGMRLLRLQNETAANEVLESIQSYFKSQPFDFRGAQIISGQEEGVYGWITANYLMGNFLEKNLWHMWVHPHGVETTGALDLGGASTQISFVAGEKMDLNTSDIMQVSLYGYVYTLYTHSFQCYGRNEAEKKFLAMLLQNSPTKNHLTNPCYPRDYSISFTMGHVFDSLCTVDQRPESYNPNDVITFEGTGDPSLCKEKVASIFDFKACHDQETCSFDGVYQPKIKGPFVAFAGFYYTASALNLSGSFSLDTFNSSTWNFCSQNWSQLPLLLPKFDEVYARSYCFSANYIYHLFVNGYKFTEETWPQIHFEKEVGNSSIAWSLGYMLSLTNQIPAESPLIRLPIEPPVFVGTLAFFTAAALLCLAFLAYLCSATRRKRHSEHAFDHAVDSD
Procedure, shortened: (§1)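 NTPDase2 membranes come from stably transfected HEK 293 cells; NTPDase3 and NTPDase8 are transiently expressed in COS-7 cells as crude protein extracts. Buffer is 140 mM NaCl, 5 mM KCl, 1 mM MgCl2, 2 mM CaCl2, 10 mM HEPES pH 7.4, with 400 μM ATP, 37 °C, 10 min, stopped at 99 °C. Products are read by capillary electrophoresis (UV 210 nm, UMP internal standard).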

P2Y purinoceptor 2 [2] = target: T2, P2Y purinoceptor 2 (Homo sapiens, UniProt P41231); experiment: Antagonist activity at human P2Y2 receptor expressed in human 1321N1 cells assessed as inhibition of UTP-induced intracellular calcium mobilization at 100 uM by FLUOstar plate reader; assay type: functional, cell-based
Procedure, shortened: (§2)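 Human 1321N1 astrocytoma cells express human P2Y2 or P2Y4, or rat P2Y6. Cells are loaded with Fura-2 AM and preincubated with compound at 100 μM. Inhibition of agonist-induced intracellular calcium release is read as Fura-2 fluorescence. The agonist is UTP for P2Y2 and P2Y4, and UDP for P2Y6.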

P2Y purinoceptor 4 [3] = target: T3, P2Y purinoceptor 4 (Homo sapiens, UniProt P51582); experiment: Antagonist activity at human P2Y4 receptor expressed in human 1321N1 cells assessed as inhibition of UTP-induced receptor activation at 100 uM relative to UTP; assay type: functional, cell-based; design: scale not given: the % may be the effect or the level left; procedure, shortened: as §2
[4] = target: P2Y purinoceptor 6 (Rattus norvegicus) (UniProt Q63371); experiment: Antagonist activity at rat P2Y6 receptor expressed in human 1321N1 cells assessed as inhibition of UDP-induced intracellular calcium mobilization at 100 uM by NOVOstar plate reader; assay type: functional, cell-based; procedure, shortened: as §2
P2Y purinoceptor 2 [5] = target: T2, P2Y purinoceptor 2; experiment: Antagonist activity at human P2Y2 receptor expressed in human 1321N1 cells assessed as inhibition of UTP and ATP-induced receptor activation at 100 uM relative to UTP; assay type: functional, cell-based; design: scale not given: the % may be the effect or the level left; procedure, shortened: as §2
[6] = target: P2Y purinoceptor 6 (Rattus norvegicus) (UniProt Q63371); experiment: Antagonist activity at rat P2Y6 receptor expressed in human 1321N1 cells assessed as inhibition of UDP-induced receptor activation at 100 uM relative to UDP; assay type: functional, cell-based; design: scale not given: the % may be the effect or the level left; procedure, shortened: as §2
[7] = target: T4, Ectonucleoside triphosphate diphosphohydrolase 8 (Homo sapiens) (UniProt Q5MY95); experiment: Inhibition of human NTPDase 8 expressed in COS7 cells at 1mM; assay type: cell-based; conditions: COS-7
T4 sequence (whole entry): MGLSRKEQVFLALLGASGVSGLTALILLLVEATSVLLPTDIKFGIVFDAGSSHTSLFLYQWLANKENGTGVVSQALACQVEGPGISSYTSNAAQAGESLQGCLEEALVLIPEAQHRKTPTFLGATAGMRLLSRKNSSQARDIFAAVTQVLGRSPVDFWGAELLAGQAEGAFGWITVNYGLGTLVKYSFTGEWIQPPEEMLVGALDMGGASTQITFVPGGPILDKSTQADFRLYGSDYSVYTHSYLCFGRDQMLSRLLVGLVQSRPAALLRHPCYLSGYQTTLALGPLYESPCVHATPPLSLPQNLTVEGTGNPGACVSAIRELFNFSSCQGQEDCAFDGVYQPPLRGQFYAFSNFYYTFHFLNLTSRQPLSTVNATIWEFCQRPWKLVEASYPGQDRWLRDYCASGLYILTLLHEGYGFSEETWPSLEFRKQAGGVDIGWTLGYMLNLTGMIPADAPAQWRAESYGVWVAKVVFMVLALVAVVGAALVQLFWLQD
Procedure, shortened: (§3)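 Transiently transfected COS-7 cell protein extract expressing human enzyme. 1 mM test compound with 400 μM ATP in HEPES 10 mM pH 7.4 buffer (NaCl, KCl, 1 mM MgCl2, 2 mM CaCl2), 37 °C for 10 min. Stopped at 99 °C for 5 min. Products measured by capillary electrophoresis, UV 210 nm, with UMP internal standard. Triplicates in two experiments; empty-pcDNA3 membrane control.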

[8] = Metabolic stability in rat liver microsomes after 24 hrs by LC-MS analysis; assay type: ADME, Microsome; conditions: read-out: Stability
[9] = target: T5, Ectonucleoside triphosphate diphosphohydrolase 1 (Homo sapiens) (UniProt P49961); experiment: Inhibition of human NTPDase 1 expressed in COS7 cells at 1mM; assay type: cell-based; conditions: COS-7; procedure, shortened: as §3
T5 sequence (whole entry): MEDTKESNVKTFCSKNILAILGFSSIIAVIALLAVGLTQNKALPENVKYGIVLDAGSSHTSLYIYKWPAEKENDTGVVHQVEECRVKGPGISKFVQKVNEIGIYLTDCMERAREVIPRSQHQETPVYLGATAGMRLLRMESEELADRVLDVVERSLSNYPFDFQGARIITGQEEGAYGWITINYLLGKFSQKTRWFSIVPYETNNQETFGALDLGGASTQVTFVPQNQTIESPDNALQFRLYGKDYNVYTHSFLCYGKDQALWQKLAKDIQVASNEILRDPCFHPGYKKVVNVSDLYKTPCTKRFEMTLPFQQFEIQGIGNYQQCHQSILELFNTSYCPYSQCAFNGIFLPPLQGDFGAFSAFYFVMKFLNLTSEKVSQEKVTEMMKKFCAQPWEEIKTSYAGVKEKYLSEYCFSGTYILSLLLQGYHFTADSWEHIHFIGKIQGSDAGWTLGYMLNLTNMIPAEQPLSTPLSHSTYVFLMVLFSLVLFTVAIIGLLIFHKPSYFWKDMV

[10] = Stability in simulated artificial gastric juice after 24 hrs by LC-MS analysis; assay type: physicochemical; conditions: simulated gi fluid
P2Y purinoceptor 4 [11] = target: T3, P2Y purinoceptor 4; experiment: Antagonist activity at human P2Y4 receptor expressed in human 1321N1 cells assessed as inhibition of UTP-induced intracellular calcium mobilization at 100 uM by FLUOstar plate reader; assay type: functional, cell-based; procedure, shortened: as §2
[12] = Chemical stability in 0.001 N aqueous sodium hydroxide at pH 11 by LC-MS analysis; assay type: physicochemical; conditions: buffer
Procedure, shortened: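 Compound from a 2 mM aqueous stock (20 mM NH4OAc) is diluted 10 μL into 990 μL of 0.001 N NaOH (pH 11). It is incubated 2 or 24 h at 37 °C and analysed by C18 LC–ESI-MS, with detection limit about 0.1 μg/mL.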

[13] = target: T6, Ectonucleoside triphosphate diphosphohydrolase 2 (Homo sapiens, UniProt Q9Y5L3); experiment: Inhibition of human NTPDase 2 expressed in HEK293 cells assessed as residual activity by capillary electrophoresis; assay type: cell-based; procedure, shortened: as §1
T6 sequence (Q9Y5L3 whole entry): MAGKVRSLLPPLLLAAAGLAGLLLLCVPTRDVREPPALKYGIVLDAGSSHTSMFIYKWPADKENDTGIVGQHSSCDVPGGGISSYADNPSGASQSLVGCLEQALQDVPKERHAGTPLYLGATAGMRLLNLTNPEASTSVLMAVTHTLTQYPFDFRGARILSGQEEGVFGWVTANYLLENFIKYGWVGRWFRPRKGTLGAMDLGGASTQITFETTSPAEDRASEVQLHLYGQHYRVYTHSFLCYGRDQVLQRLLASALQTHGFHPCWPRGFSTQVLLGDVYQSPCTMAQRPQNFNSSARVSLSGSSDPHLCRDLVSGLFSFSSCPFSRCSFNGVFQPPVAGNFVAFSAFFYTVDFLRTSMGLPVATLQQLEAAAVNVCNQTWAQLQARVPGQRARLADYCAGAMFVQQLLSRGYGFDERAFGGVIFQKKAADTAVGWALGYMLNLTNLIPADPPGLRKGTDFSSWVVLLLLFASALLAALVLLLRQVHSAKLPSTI

[14] = target: T7, Ectonucleoside triphosphate diphosphohydrolase 2 (Homo sapiens) (UniProt Q9Y5L3); experiment: Inhibition of human NTPDase 2 expressed in HEK293 cells at 1mM; assay type: cell-based
T7 sequence (whole entry): T6 sequence (Q9Y5L3 whole entry)
Procedure, shortened: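 Membranes from HEK 293 cells stably expressing human NTPDase2 (geneticin selection), prepared by differential and sucrose-gradient centrifugation. 1 mM test compound with 400 μM ATP in 10 mM HEPES pH 7.4 saline (1 mM MgCl2, 2 mM CaCl2), 37 °C for 10 min. Heat-stopped at 99 °C. Nucleotides separated by capillary electrophoresis, UV 210 nm, UMP internal standard. Triplicates, two experiments.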

[15] = target: T8, Ectonucleoside triphosphate diphosphohydrolase 8 (Homo sapiens, UniProt Q5MY95); experiment: Inhibition of human NTPDase 8 expressed in COS7 cells; assay type: cell-based, COS-7; procedure, shortened: as §1
T8 sequence (Q5MY95 whole entry): T4 sequence (whole entry)

[16] = Inhibition of rat NTPDase 3

T2 sequence (P41231 whole entry): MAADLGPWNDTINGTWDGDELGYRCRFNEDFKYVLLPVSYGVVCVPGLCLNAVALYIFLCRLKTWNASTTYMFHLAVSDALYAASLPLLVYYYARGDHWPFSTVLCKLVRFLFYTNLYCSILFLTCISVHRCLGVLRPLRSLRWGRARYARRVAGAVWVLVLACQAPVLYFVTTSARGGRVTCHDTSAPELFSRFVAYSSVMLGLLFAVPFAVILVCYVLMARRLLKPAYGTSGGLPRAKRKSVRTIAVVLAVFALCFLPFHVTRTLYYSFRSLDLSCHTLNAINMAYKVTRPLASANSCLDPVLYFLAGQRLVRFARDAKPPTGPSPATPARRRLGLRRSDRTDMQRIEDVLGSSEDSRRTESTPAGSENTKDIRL
Chain of P2Y purinoceptor 6 (Rattus norvegicus) (Q63371 whole entry): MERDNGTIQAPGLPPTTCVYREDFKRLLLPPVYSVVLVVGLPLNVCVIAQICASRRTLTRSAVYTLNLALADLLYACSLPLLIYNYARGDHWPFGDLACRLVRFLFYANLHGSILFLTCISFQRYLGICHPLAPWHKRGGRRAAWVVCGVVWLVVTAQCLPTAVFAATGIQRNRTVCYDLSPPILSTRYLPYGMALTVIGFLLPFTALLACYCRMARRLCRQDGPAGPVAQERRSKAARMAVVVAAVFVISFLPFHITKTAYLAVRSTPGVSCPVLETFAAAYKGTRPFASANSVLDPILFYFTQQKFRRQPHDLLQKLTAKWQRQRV
T3 sequence (P51582 whole entry): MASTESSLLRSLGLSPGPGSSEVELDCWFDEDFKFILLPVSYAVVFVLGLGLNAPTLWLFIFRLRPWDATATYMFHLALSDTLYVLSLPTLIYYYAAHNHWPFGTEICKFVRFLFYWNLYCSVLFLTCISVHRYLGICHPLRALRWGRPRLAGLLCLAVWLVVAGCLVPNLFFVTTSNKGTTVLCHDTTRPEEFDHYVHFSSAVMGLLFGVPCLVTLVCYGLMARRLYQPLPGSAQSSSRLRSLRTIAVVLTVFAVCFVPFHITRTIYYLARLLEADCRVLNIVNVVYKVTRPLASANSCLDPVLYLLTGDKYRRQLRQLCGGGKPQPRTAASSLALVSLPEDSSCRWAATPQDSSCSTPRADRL

Molecule `CCOP(=O)(Cc1ccc(NC(=O)CCNC(=O)[C@H]2O[C@@H](n3cnc4c(N)ncnc43)[C@H](O)[C@@H]2O)cc1)OCC` has an inhibition [1] of 0%, an inhibition (P2Y purinoceptor 2 [2]) of 46% and an Activity (P2Y purinoceptor 4 [3]) of 11%. The inhibition [4] was 15%, the Activity (P2Y purinoceptor 2 [5]) was 16% and the Activity [6] was -7%. It also gave an inhibition [7] of 0%.
In the case of `CCOP(=O)(Cc1ccc(NC(=O)CNC(=O)[C@H]2O[C@@H](n3ccc(=O)[nH]c3=O)[C@H](O)[C@@H]2O)cc1)OCC`, the remaining at 24 h [8] is reported as > 95%, the inhibition [1] is reported as 0% and the inhibition [9] is reported as 50%. It also gave an inhibition (P2Y purinoceptor 2 [2]) of 22%, an Activity (P2Y purinoceptor 4 [3]) of -42% and an inhibition [4] of -10%. The Activity (P2Y purinoceptor 2 [5]) was -21%, the Activity [6] was -7% and the inhibition [7] was 0%. The Stability [10] was “Stable”, the inhibition (P2Y purinoceptor 4 [11]) was 4% and the Stability [12] was “Stable”. It also gave an IC50 [13] of 42 µM.
`CCOP(=O)(CNC(=O)CCCNC(=O)[C@H]1O[C@@H](n2ccc(=O)[nH]c2=O)[C@H](O)[C@@H]1O)OCC` showed an inhibition [1] of 0%, an inhibition [9] of 45% and an inhibition [4] of -3%. For the same molecule, the inhibition [7] was 0%, the inhibition (P2Y purinoceptor 4 [11]) was 21% and the IC50 [13] was 101 µM.
Work on `CCOP(=O)(CNC(=O)CCCNC(=O)[C@H]1O[C@@H](n2cnc3c(N)ncnc32)[C@H](O)[C@@H]1O)OCC` yielded an inhibition [1] of 0%, an inhibition [9] of 0% and an inhibition (P2Y purinoceptor 2 [2]) of 32%. It also gave an inhibition [7] of 0% and an inhibition [14] of 0%.
In the case of `CCN(CC)c1ncnc2c1ncn2[C@@H]1O[C@H](COP(=O)(O)OP(=O)(O)C(Br)(Br)P(=O)(O)O)[C@@H](O)[C@H]1O`, the Ki [15] is reported as > 100 µM and the Ki [16] is reported as 112 µM.
Molecule `CCOP(=O)(CNC(=O)CCNC(=O)[C@H]1O[C@@H](n2ccc(=O)[nH]c2=O)[C@H](O)[C@@H]1O)OCC` has an inhibition [1] of 0%, an inhibition [9] of 0% and an inhibition (P2Y purinoceptor 2 [2]) of 43%. For the same molecule, the Activity (P2Y purinoceptor 4 [3]) was 11%, the inhibition [4] was -3% and the Activity (P2Y purinoceptor 2 [5]) was 13%. For the same molecule, the Activity [6] was -16%, the inhibition [7] was 0% and the inhibition (P2Y purinoceptor 4 [11]) was 6%.
For `CCOP(=O)(CNC(=O)CNC(=O)[C@H]1O[C@@H](n2ccc(=O)[nH]c2=O)[C@H](O)[C@@H]1O)OCC`, the inhibition [1] was 0%, the Activity (P2Y purinoceptor 4 [3]) was 46% and the inhibition [4] was 17%. It also gave an Activity (P2Y purinoceptor 2 [5]) of 58%, an Activity [6] of 12% and an inhibition [7] of 0%. For the same molecule, the inhibition (P2Y purinoceptor 4 [11]) was 38% and the IC50 [13] was 374 µM.
